OX1R antag-1: antagonists of human orexin 1 receptor (OX1R); OX1R-expressing cells, FRET antagonist read-out; inhibition, % at 6.6 µM; 1.8% of 330,000 active; in the data active means inhibition mostly above about 38%, no sharp cut-off; inactive means mostly below about 40%
Target sequence (O43613 whole entry, looked up): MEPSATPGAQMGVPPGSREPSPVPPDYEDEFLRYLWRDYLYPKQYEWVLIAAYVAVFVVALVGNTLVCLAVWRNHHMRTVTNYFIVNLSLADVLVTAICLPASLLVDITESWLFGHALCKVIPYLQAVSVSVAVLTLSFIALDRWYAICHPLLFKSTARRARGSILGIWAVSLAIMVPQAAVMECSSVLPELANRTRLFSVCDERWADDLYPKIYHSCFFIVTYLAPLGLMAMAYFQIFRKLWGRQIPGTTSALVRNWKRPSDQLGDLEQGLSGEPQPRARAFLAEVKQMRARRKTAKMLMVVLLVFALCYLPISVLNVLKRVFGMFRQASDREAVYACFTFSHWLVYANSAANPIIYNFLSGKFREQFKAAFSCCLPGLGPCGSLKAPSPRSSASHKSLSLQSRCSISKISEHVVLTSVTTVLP
M1 PAM parental: nonselective calcium activators in parental CHO-K1 cells, primary screen, counter-screen for M1 PAM project, cell-based, Fluo-8 calcium fluorescence, full deck, 1536-well. AID 602247, 2012. activation, % at 3 µM. ATP EC20; 0% at ATP EC20, 100% at ATP max. 0.02% of 360,000 active;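 active means activation above the run cutoff, the mean activation of all test compounds plus 3 SD, cut at about 40% in these data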;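 further: peak over basal fluorescence ratio in a 140 s read after ATP addition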
CHO-K1 Ca antag: counter-screen for M1 antagonists: effect in parental CHO-K1 cells; ATP-induced calcium, Fluo-8 fluorescence; inhibition, % at 3 µM; 0.6% of 360,000 active; AID 602250;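 active means inhibition above a per-plate cutoff, the plate's mean sample inhibition plus 3 SD, cut at about 24% in these data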
CHO parental Ca: ATP-evoked calcium signal inhibitors, parental CHO, primary screen, counter-screen for OX1R antagonist project, cell-based, fluorescence, Fluo-8 calcium dye. inhibition, % at 5.6 µM. parental CHO-K1, ATP-induced calcium, Fluo-8 fluorescence. 0.63% of 330,000 active;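 active means inhibition above that plate's mean sample inhibition plus 3 SD, cut at about 26% in these data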
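Assay system: untransfected parental CHO cell line. Also added: ATP agonist challenge. Dosing: one dose, 5.6 µM nominal. Measured by: Fluo-8 fluorescence. Read-out: % inhibition. Benchmarks: ATP wells versus no-ATP DMSO wells. Repeats: no replicates.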
M1 ag parental: counter-screen for M1 agonists: effect in parental CHO-K1 cells. AID 602248, 2012. Fluo-8 calcium fluorescence; scaled to maximal ATP response, vehicle zero. 0.48% of 360,000 active. activation, % at 3 µM; in the data active means activation above about 15%;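 further: untransfected CHO-K1 host cells lacking M1 receptor as counterscreen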
OX1R antag-2: OX1R (HCRTR1) antagonists, primary screen, fluorescence, CHO/OX1R cells, Fluo-8 calcium, orexin A; Fluo-8 calcium fluorescence; inhibition, % at 5 µM; 0.43% of 330,000 active;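 active means inhibition above its plate's threshold, mean inhibition of all tested compounds on the plate plus 3 SD, cut at about 37% in these data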
Each line names hits and unclear results; the compound was inactive in the other large screens. Only some compounds are listed: those with a hit (about 2.9% of all), similar ones and a draw of the others.

COc1cccc(C(=O)Nc2ccccc2)c1	none
C=CC(COCc1ccccc1)N(C(=O)OC(C)(C)C)S(=O)(=O)c1ccccc1Br (stereo unspecified)	none
CCOc1ccc(NC(=O)CN(C)C(=O)c2cc3c(s2)CCC3)cc1OCC	none (no result: OX1R antag-1, CHO parental Ca, OX1R antag-2)
COc1cccc(CCc2nnc(CCC(=O)N(C)C3CC(C)(C)NC(C)(C)C3)o2)c1	none
CN(C(=O)COC(=O)c1ccccc1NCc1ccco1)c1c(N)n(Cc2ccccc2)c(=O)[nH]c1=O	OX1R antag-1 64
Cc1cccc(C)c1NC(=O)C1(C)CCC(=O)N1CCCn1ccnc1 (stereo unspecified)	none (no result: OX1R antag-1, CHO parental Ca, OX1R antag-2)
C/C(CCCO)=N/Nc1ccc([N+](=O)[O-])cc1[N+](=O)[O-]	OX1R antag-1 44
COc1ccc(N(Cc2cc3cccc(C)c3[nH]c2=O)C(=O)C2CCCO2)cc1 (stereo unspecified)	none
COc1ccc(/C=C2\SC(=N)N(c3nccs3)C2=O)cc1OC	OX1R antag-1 72.6, CHO parental Ca 26.4
O=C(CSc1cn(CCNC(=O)c2cccs2)c2ccccc12)NCc1ccccc1	OX1R antag-1 41
Cc1ccccc1NC(=O)CSc1nnc2ccc(-c3cccnc3)nn12	OX1R antag-1 53.5
S=C(NCCC(c1ccccc1)c1ccccc1)Nc1cccc(Cl)c1	CHO-K1 Ca antag 26
CN(C(=S)Nc1ccc(Oc2ccccc2)cc1)C1CCCCC1	CHO parental Ca 29.3
COc1cc(NC(=O)c2ccccc2)c(OC)cc1NC(=O)CN1CCCCC1	CHO-K1 Ca antag 26
CC(=O)N1CCCc2cc(S(=O)(=O)N3CCCC(C(=O)N4CCN(c5cc(C)ccc5C)CC4)C3)ccc21 (stereo unspecified)	OX1R antag-1 40, CHO parental Ca 44, OX1R antag-2 51
COc1cccc(-c2nn3c(-c4cccc(C)c4)nnc3s2)c1	OX1R antag-1 57
CN(C)CCCN1C(=O)c2cccc3cccc(c23)C1=O	OX1R antag-1 56
O=C(c1ccc(OC2CCN(C(=O)C3CC3)CC2)cc1)N(CCO)Cc1ccccc1	none
CCN(CC)S(=O)(=O)c1cc(NC(=O)CO/N=C(\N)c2ccccc2Cl)ccc1C	none
FC(F)(F)c1cccc(-c2cc3nc(NC4CCCCC4)ccn3n2)c1	none (no result: OX1R antag-1, CHO parental Ca, OX1R antag-2)
C=CCOc1ccccc1CN(CCc1ccccc1)C(=O)c1cccc(S(C)(=O)=O)c1	M1 ag parental 16.0
O=C1C=C(NCCN2CCOCC2)C(=O)c2cnccc21	OX1R antag-1 115 (no result: M1 PAM parental, CHO-K1 Ca antag, M1 ag parental)
O=c1[nH]nc(Cc2ccc(-c3cccc(Cl)c3)o2)c2ccccc12	OX1R antag-1 71, CHO-K1 Ca antag 24, OX1R antag-2 55
CCCS(=O)(=O)NC(=O)C1(C)CCCN(C(=O)c2ccccc2OC)C1 (stereo unspecified)	none (no result: OX1R antag-1, CHO parental Ca, OX1R antag-2)
CCCCn1c2c(c(=N)c3ccccc31)CCC2	none
COCC1CCN(C(=O)c2cc(COc3ccc4ncccc4c3)on2)CC1	CHO parental Ca 42
CCC1(c2ccc(F)cc2)NC(=O)N(CC(=O)Nc2ccccc2C)C1=O (stereo unspecified)	M1 ag parental 16.2
CCCn1c(N)c(C(=O)COC(=O)CCS(=O)(=O)c2ccc(C)cc2)c(=O)[nH]c1=O	none
COc1ccc(-c2cc(N)n(S(=O)(=O)c3c(F)c(F)c(F)c(F)c3F)n2)cc1OC	CHO parental Ca 44.8
CCOc1ccc(NC(=O)Cc2c(O)c3ccccc3[nH]c2=O)cc1	none
CCOC(=O)CC(C)(C)/C(C)=N/Nc1ccc([N+](=O)[O-])cc1[N+](=O)[O-]	OX1R antag-1 54
CSc1ncccc1C(=O)N1CCN(S(=O)(=O)c2ccc(F)cc2)CC1	none
COc1cccc(-c2nc(CS(=O)(=O)CC(=O)Nc3ccccc3C)c(C)o2)c1	none
CCN(CC)c1ccc(/C=N/NC(=O)c2ccco2)cc1	none
COc1ccc(NC(=O)c2cc(C3CCCCN3S(=O)(=O)Cc3ccccc3)on2)c(C)c1 (stereo unspecified)	none (no result: OX1R antag-1, CHO parental Ca, OX1R antag-2)
O=C1CC(Nc2ccc(N3CCOCC3)cc2)C(=O)N1c1ccccc1 (stereo unspecified)	none
CSc1ccc(CNC(=O)C2(C)CCCN(C(C)C)C2)cc1 (stereo unspecified)	none (no result: OX1R antag-1, CHO parental Ca, OX1R antag-2)
COc1ccc(C2c3ccc4ccccc4c3Oc3ncn(Cc4ccco4)c(=N)c32)cc1OC (stereo unspecified)	CHO-K1 Ca antag 26
CCOc1ccc(NC(=O)CSc2ccccc2N)cc1	none
CN1C2CCC1/C(=C\c1ccc(F)cc1)C(=O)/C2=C/c1ccc(F)cc1	none
CCOC(=O)C1CCCN(S(=O)(=O)c2cc(C(=O)OC)n(C)c2)C1 (stereo unspecified)	CHO parental Ca 26.2
O=C(CSc1nnc(-c2c[nH]c3ccccc23)n1CC1CCCO1)Nc1ccc2c(c1)OCCO2 (stereo unspecified)	none
COc1ccccc1C(=O)N/C(=C/c1ccc(Br)cc1)C(=O)N1CCCC1	none
O=C(Nc1nnc(SCc2ccccc2)s1)C1=COCCO1	none
Cc1nnc(NC(=O)c2cc(S(=O)(=O)N3CCCCC3)ccc2Cl)s1	none
CN1C(=O)S/C(=C/c2cccnc2)C1=O	OX1R antag-1 65
C[C@H](CO)N1C[C@H](C)[C@@H](CN(C)C(=O)NC2CCCCC2)Oc2ncc(Br)cc2C1=O	none (no result: OX1R antag-1, CHO parental Ca, OX1R antag-2)
Cc1cn([C@H]2C[C@H](O)[C@@H](CCC(=O)NCc3ccc(N(C)C)cc3)O2)c(=O)[nH]c1=O	none (no result: OX1R antag-1, CHO parental Ca, OX1R antag-2)
CCc1nnc(N/N=C\c2ccc(OC(C)=O)c(OC)c2)n1N	OX1R antag-1 44
COc1ccc2[nH]c3c(c2c1)CCn1c-3nc2ccccc2c1=O	OX1R antag-1 47
Oc1ccc(Br)cc1C=Nc1ccc2c3c(cccc13)CC2	CHO-K1 Ca antag 32.4, CHO parental Ca 41.5, M1 ag parental 22.0, OX1R antag-2 56.5
Cn1cccc1/C=C1\SC(=Nc2cccc(O)c2)NC1=O	OX1R antag-1 42
CCOC(=O)C1=C(COC(=O)c2ccc([N+](=O)[O-])s2)NC(=O)NC1C (stereo unspecified)	OX1R antag-1 37
Cc1ccccc1NC(=O)C1CCCN(c2nnc(N3CCCC3=O)s2)C1 (stereo unspecified)	CHO-K1 Ca antag 26
Cc1ccc(Oc2ccc(Oc3ccc(C)cc3)nn2)cc1	CHO parental Ca 27
O=C(O)c1cc(NC(=O)c2cccc(F)c2)cc(NC(=O)c2cccc(F)c2)c1	none
COc1ccc(CNC(=O)c2ccc(N(C)S(=O)(=O)c3ccc(C)cc3)cc2)cc1	CHO-K1 Ca antag 25
CC(C)c1ccccc1NC(=O)COC(=O)c1cc([N+](=O)[O-])ccc1N1CCOCC1	none
O=C(NCc1ccccn1)C(=O)Nc1cc2c3c(c1)CC(=O)N3CCC2	none
COc1cccc(-c2ccc3nnc(SCC(=O)N4CCCC4)n3n2)c1	none
